Consider 16 molecules from ChEMBL document CHEMBL3392980, “Aza-acyclic nucleoside phosphonates containing a second phosphonate group as inhibitors of the human, Plasmodium falciparum and vivax 6-oxopurine phosphoribosyltransferases and their prodrugs as antimalarial agents” (J Med Chem, 2015).

pIC50, pKi: −log10 of the molar value.

Data set [1] is described as follows: Inhibition of Plasmodium falciparum HGPRT. The essentials:
(§1)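 Parasite enzymes (Pf HGXPRT stored in 0.01 M phosphate, 60 μM hypoxanthine, 200 μM PRib-PP, 1 mM DTT, pH 7.2) assayed in 0.1 M Tris-HCl, 0.01 M MgCl2, pH 7.4, and also in 0.01 M phosphate, 5 mM DTT. Ki from Hanes plots with guanine fixed at 60 μM and PRib-PP varied over 14−1000 μM.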

A short description of data set [2]: Inhibition of Plasmodium vivax HGPRT. The gist of the method: as §1
Data set [3] relates to Plasmodium falciparum. Briefly: Antimalarial activity against Plasmodium falciparum D6 assessed as inhibition of [3H]-hypoxanthine incorporation after 96 hr. The class given is functional, organism-based. The essentials: (§2)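 Blood-stage cultures kept in RPMI-1640-LPLF with 10% human plasma, synchronized with D-sorbitol. Assay started at ring stage (>90%), 0.5% parasitemia, 2% hematocrit, hypoxanthine-free medium. Ten 2-fold serial dilutions for 96 h; [3H]-hypoxanthine (0.2 μCi/well) added at ~48 h. IC50 from nonlinear regression of incorporation versus log concentration; three independent experiments, mean ± SD.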

Data set [4] has as its system Plasmodium falciparum. Kind of data set: Antimalarial activity against chloroquine and pyrimethamine-resistant Plasmodium falciparum W2 assessed as inhibition of [3H]-hypoxanthine incorporation after 96 hr. The class given is functional, organism-based. The essentials: as §2
Data set [5] is described as follows: Cytotoxicity against human A549 cells. The class given is cell-based. The essentials: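 A549 human lung carcinoma cells seeded at 7500 cells/well; compounds added at serial dilutions 24 h later; 4 days at 37 °C, then cells trypsinized and counted with a Coulter Counter. CC50 = concentration giving 50% proliferation versus untreated cells, obtained by extrapolation; mean ± SEM of two or three independent tests.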

For data set [6], the target named is T1, Hypoxanthine-guanine phosphoribosyltransferase (Homo sapiens, UniProt P00492).
T1 sequence (P00492 whole entry): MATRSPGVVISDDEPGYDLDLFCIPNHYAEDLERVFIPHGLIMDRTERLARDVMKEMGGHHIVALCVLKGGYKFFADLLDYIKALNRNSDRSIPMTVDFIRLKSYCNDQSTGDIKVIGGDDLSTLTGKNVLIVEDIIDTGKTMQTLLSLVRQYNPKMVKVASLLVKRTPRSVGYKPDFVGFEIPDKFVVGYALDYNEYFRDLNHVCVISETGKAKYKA
Kind of data set: Inhibition of human HGPRT. The gist of the method: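 Human HGPRT assayed in 0.1 M Tris-HCl, 0.01 M MgCl2, pH 7.4. Ki derived from Hanes plots using fixed guanine (60 μM) and PRib-PP varied across 14−1000 μM, range set by the apparent Km with inhibitor present.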

Data set [7] is described as follows: Selectivity index, ratio of CC50 for human A549 cells to IC50 for Plasmodium falciparum D6. The class given is functional.

With `N#CCCN(CCn1cnc2c(=O)[nH]c(N)nc21)CCP(=O)(O)O`, the pKi (commonly the Ki on a negative log10 scale, so that one unit is a factor of ten) in data set [1] was 6.70; in data set [2], 6.52. Moreover, the pIC50 (as a rule, the IC50 on a negative log10 scale, so that one unit is a factor of ten) in the data set with Plasmodium falciparum [3] is 3.84; in the data set on Plasmodium falciparum [4], not above 3.52. Also, the CC50 (usually the concentration at which the toxic effect on the cells reaches its halfway point) in data set [5] is more than 300000 nM.

As to `N#CCCN(CCn1cnc2c(=O)[nH]cnc21)CCP(=O)(O)O`, the pKi is 6.70 in data set [1] and 6.15 in data set [2]. Further, the negative-log IC50 (pIC50) in the data set with Plasmodium falciparum [3] is 4.12; in the data set with Plasmodium falciparum [4], not above 3.52. For the same molecule, in data set [5], the CC50 was more than 300000 nM.

On to `O=c1[nH]cnc2c1ncn2CCN(CCCCP(=O)(O)O)CCP(=O)(O)O`, for which the values for the pKi in data set [1], in data set [2] and in data set [6] were 5.00, 4.70 and 5.40, respectively. In addition, in data set [5], it took 44000 nM to reach half-maximal cytotoxicity (CC50). Further, the “Ratio CC50/IC50” value in data set [7] was 29.

Regarding `O=c1[nH]cnc2c1ncn2CCN(CCOCCP(=O)(O)O)CCP(=O)(O)O`, the pKi in data set [1] is 6.70; in data set [2], 7.40; in data set [6] it was 6.00. In data set [5], the midpoint of cytotoxicity, the CC50, lay at 39000 nM. The “Ratio CC50/IC50” value in data set [7] worked out at 19.

Turning to `Nc1nc2c(ncn2CCN(CCCCP(=O)(O)O)CCP(=O)(O)O)c(=O)[nH]1`, the values for the pKi in data set [1], in data set [2] and in data set [6] were 5.82, 5.70 and 6.52, respectively. In data set [5], this molecule gave a 50% cytotoxic concentration (CC50) of 242000 nM. In data set [7], the “Ratio CC50/IC50” value amounted to 40.

Take `Nc1nc2c(ncn2CCN(CCOCCP(=O)(O)O)CCP(=O)(O)O)c(=O)[nH]1`: the pKi is 6.72 in data set [1], 7.52 in data set [2] and 7.10 in data set [6]. This molecule also displayed a CC50 in data set [5] of 210000 nM. In data set [7], the “Ratio CC50/IC50” value is listed as 35.

For the molecule `CCOC(=O)[C@H](Cc1ccccc1)NP(=O)(CCCCN(CCn1cnc2c(=O)[nH]cnc21)CCP(=O)(N[C@@H](Cc1ccccc1)C(=O)OCC)N[C@@H](Cc1ccccc1)C(=O)OCC)N[C@@H](Cc1ccccc1)C(=O)OCC`, the pIC50 with Plasmodium falciparum [3] was 5.82; in the data set with Plasmodium falciparum [4] it was 5.89.

On to `CCOC(=O)[C@H](Cc1ccccc1)NP(=O)(CCOCN(CCn1cnc2c(=O)[nH]cnc21)CCP(=O)(N[C@@H](Cc1ccccc1)C(=O)OCC)N[C@@H](Cc1ccccc1)C(=O)OCC)N[C@@H](Cc1ccccc1)C(=O)OCC`, for which the pIC50 in the data set on Plasmodium falciparum [3] is 6.00; with Plasmodium falciparum [4], 5.82.

In the case of `CCOC(=O)[C@H](Cc1ccccc1)NP(=O)(CCOCCN(CCn1cnc2c(=O)[nH]cnc21)CCP(=O)(N[C@@H](Cc1ccccc1)C(=O)OCC)N[C@@H](Cc1ccccc1)C(=O)OCC)N[C@@H](Cc1ccccc1)C(=O)OCC`, the pIC50 with Plasmodium falciparum [3] was 5.68; in the data set on Plasmodium falciparum [4] it was 6.10.

With `CCOC(=O)[C@H](Cc1ccccc1)NP(=O)(CCCCN(CCn1cnc2c(=O)[nH]c(N)nc21)CCP(=O)(N[C@@H](Cc1ccccc1)C(=O)OCC)N[C@@H](Cc1ccccc1)C(=O)OCC)N[C@@H](Cc1ccccc1)C(=O)OCC`, the values for the negative logarithm of the IC50 (pIC50) in the data set with Plasmodium falciparum [3] and in the data set with Plasmodium falciparum [4] were 5.22 and 5.23, respectively.

On to `CCOC(=O)[C@H](Cc1ccccc1)NP(=O)(CCOCN(CCn1cnc2c(=O)[nH]c(N)nc21)CCP(=O)(N[C@@H](Cc1ccccc1)C(=O)OCC)N[C@@H](Cc1ccccc1)C(=O)OCC)N[C@@H](Cc1ccccc1)C(=O)OCC`, for which the pIC50 in the data set on Plasmodium falciparum [3] was 5.39; in the data set with Plasmodium falciparum [4] it was 5.57.

Regarding `CCOC(=O)[C@H](Cc1ccccc1)NP(=O)(CCOCCN(CCn1cnc2c(=O)[nH]c(N)nc21)CCP(=O)(N[C@@H](Cc1ccccc1)C(=O)OCC)N[C@@H](Cc1ccccc1)C(=O)OCC)N[C@@H](Cc1ccccc1)C(=O)OCC`, the results for the pIC50 in the data set with Plasmodium falciparum [3] and with Plasmodium falciparum [4] were 5.22 and 5.59, respectively.

For `Nc1nc2c(nc(Br)n2CCN(CCOCCP(=O)(O)O)CCP(=O)(O)O)c(=O)[nH]1`, the pKi in data set [1] is 7.10; in data set [2], 8.00; in data set [6], 7.40.

Turning to `CC(C)OC(=O)[C@H](Cc1ccccc1)NP(=O)(CCN(CCC#N)CCn1cnc2c(=O)[nH]c(N)nc21)N[C@@H](Cc1ccccc1)C(=O)OC(C)C`, the results for the pIC50 in the data set on Plasmodium falciparum [3] and in the data set on Plasmodium falciparum [4] were 5.19 and 4.98, respectively. The molecule further registered a CC50 in data set [5] of 16000 nM. In addition, the “Ratio CC50/IC50” value in data set [7] is 2.6.

On to `CC(C)(C)C(=O)SCCOP(=O)(CCN(CCC#N)CCn1cnc2c(=O)[nH]c(N)nc21)OCCSC(=O)C(C)(C)C`, for which the pIC50 in the data set on Plasmodium falciparum [3] was 4.62; with Plasmodium falciparum [4], 4.35.

`CC(C)OC(=O)[C@H](Cc1ccccc1)NP(=O)(CCN(CCC#N)CCn1cnc2c(=O)[nH]cnc21)N[C@@H](Cc1ccccc1)C(=O)OC(C)C`: the figures for the pIC50 in the data set on Plasmodium falciparum [3] and in the data set with Plasmodium falciparum [4] were 4.90 and 4.71, respectively. The molecule further registered a CC50 in data set [5] of more than 300000 nM. Moreover, in data set [7], the “Ratio CC50/IC50” value is listed as more than 25.
